# Sampled rows, rich in hits. Any-hit rate of the full collection: about 1.2%.
# Dynein cargo inh: dynein cargo transport inhibition. 3617.4 mouse cells, GR-EGFP nuclear translocation imaging; test concentration mostly 20 µM; stimulated with dexamethasone, 1 µM; stronger effect = lower value. z-score, hits read low. hit rate 0.47% among 220,000;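 active = plate z-score of nuclear minus cytoplasmic receptor signal below a set negative limit, without overly bright fluorescence or cell loss, cut at about -3.5 in these data, passing the limit was not always enough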;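 also: z-score of nuclear minus cytoplasmic ring GR-EGFP intensity difference per well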
#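 Also added: dexamethasone, 1.0 µM final. Medium: tet-free, stripped-serum medium. Detection: fixed, Hoechst-stained cells imaged at 10x for EGFP. Read-out: nuclear-to-cytoplasmic GR-EGFP distribution per well. Times: induction 48 h, compound 1 h, agonist 30 min.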
# HKDC1 inh: HKDC1 (human) hexokinase inhibition; hit rate 0.16% among 340,000; recombinant HKDC1, G6PDH/diaphorase resazurin coupled fluorescence; inhibition, % at 20 µM; Q2TB90;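 active = inhibition above about 35% when tested at 20 µM, limit read from the data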;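 also: plate controls were DMSO wells with enzyme for no effect and DMSO wells lacking enzyme for full effect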
#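 Assay system: recombinant HKDC1 hexokinase; detection: coupled resazurin fluorescence, excitation 525 nm, emission 613 nm; benchmarks: DMSO-plus-enzyme-mix negative control, buffer-substituted positive control; compound dosing: single 20 µM dose; schedule: 90 min at room temperature in dark; also added: glucose plus 1 mM ATP as hexokinase substrates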
# PERK inhibitor: human PERK inhibition, primary cell-based screen. CHO PERK-DD fusion, SEAP luminescence translation reporter. hit rate 0.17% among 220,000. Q9NZJ5. inhibition, % at 5.6 µM;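 active = inhibition above the mean inhibition of all tested compounds plus 3 SD, set separately per screening campaign, cut at about 2.9% in these data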;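 also: PERK kinase domain activated by AP20187 dimerizer at 100 nM; 0% = DMSO with dimerizer and 100% = rapamycin at 8.4 µM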
# Target sequence (Q9NZJ5 whole entry, looked up, the tested form may be a part): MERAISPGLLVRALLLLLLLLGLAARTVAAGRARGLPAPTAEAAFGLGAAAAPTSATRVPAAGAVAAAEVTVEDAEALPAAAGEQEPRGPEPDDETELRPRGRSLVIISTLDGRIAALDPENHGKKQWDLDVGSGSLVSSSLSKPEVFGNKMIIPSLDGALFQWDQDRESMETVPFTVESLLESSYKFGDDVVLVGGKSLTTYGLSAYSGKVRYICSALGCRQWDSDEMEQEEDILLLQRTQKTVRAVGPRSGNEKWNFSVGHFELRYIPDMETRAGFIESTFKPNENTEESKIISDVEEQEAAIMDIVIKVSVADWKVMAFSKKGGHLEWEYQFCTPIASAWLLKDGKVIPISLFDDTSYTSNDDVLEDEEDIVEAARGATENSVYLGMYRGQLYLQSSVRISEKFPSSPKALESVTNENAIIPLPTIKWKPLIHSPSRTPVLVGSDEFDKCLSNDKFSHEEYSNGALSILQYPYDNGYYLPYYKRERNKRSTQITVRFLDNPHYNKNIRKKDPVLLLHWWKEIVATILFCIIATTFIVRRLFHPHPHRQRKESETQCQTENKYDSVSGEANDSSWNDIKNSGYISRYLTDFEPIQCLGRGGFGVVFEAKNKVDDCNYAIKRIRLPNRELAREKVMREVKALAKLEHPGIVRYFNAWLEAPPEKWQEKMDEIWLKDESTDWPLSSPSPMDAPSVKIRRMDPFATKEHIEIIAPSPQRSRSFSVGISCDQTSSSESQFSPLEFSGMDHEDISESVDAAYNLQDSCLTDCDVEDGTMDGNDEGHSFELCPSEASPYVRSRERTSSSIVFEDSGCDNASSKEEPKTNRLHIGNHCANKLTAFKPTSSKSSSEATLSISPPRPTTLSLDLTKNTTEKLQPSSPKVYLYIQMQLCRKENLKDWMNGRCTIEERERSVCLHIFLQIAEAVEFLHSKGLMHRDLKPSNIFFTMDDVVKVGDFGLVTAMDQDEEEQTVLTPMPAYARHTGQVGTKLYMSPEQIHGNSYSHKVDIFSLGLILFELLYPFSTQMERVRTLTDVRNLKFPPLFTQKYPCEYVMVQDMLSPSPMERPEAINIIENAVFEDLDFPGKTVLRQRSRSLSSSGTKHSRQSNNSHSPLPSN
# Tb hexokinase: blocks Trypanosoma brucei hexokinase 1 activity | recombinant TbHK1, G6PDH-coupled NADH A340 | inhibition, % at 10 µM | hit rate 0.11% among 220,000 | AID 1430;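 active = inhibition of 50% or more in the single-dose primary screen; inactive = inhibition below 50%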
# HSV replic up: HSV replication enhancement; HSV replication augmentation in cells, fold increase; maximum fold increase; hit rate 0.005% among 220,000; AID 1956; in the data active = maximum fold increase above about 1.5; inconclusive = no clear call, values can overlap the other calls; tested in PC3 cells
# Autophagy HCS: autophagy modulation, high-content screen. AID 463193. MEF GFP-LC3 puncta imaging; test concentration mostly 10 µM. hit rate 0.98% among 190,000. calls only at 10 µM (by protocol);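 active = percentage of spot-positive cells more than 3 SD above its plate mean, without a fluorescence outlier flag or 80% toxicity; inconclusive = no clear call, values can overlap the other calls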;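 also: spot-positive cell cutoff set from DMSO-treated cells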
# Dynein confirm: dynein cargo transport inhibition, confirmation | AID 463116 | shares compounds with Dynein cargo inh | calls only at 20 µM | hit rate 69% among 1,000 | 3617.4 GR-EGFP nuclear translocation imaging, dexamethasone-induced;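 active = inhibition of receptor movement into the nucleus at or above a set limit in both runs, with normal cell brightness and cell count; inconclusive = limit reached in only one run, brightness and count normal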;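 also: dexamethasone at 1 µM final in well for 30 min; nuclear minus cytoplasmic GR-EGFP mean intensity difference in channel 2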
# Active calls of the source: *; i = inactive; u = inconclusive; x = no result shown; + = active, no number.
SMILES,Dynein cargo inh,HKDC1 inh,PERK inhibitor,Tb hexokinase,HSV replic up,Autophagy HCS,Dynein confirm
CCCCC(C(=O)O)C(C)CC(=O)Nc1cccc(C(=O)O)c1 (configuration not stated),-0.38,2,1,-2,i,i,x
CCCCc1c(C)c(C#N)c2nc3ccccc3n2c1Cl,-5.2*,x,1,-3,i,i,+
O=C(NCc1cccnc1)/C(=C\c1ccc(-c2ccc(Cl)c(Cl)c2)o1)S(=O)(=O)c1ccccc1,-4.2*,28,-1,-38,i,i,+
C/C(CC1CC(C)(C)OC1=O)=N\NC(N)=S (configuration not stated),0.41,-4,1,-19,i,x,x
COc1cc(/C=C/C(=O)c2ccc(F)cc2)cc(OC)c1OC,-4.7*,4,1,-18,i,i,+
CCc1cccc2cc3c(N)c(C(=O)Nc4ccc(S(=O)(=O)N5CCCC5)cc4)sc3nc12,-6.6,17,0,-18,u,+,i
N#C/C(=C\c1cccs1)C(=O)c1ccccc1Cl,-4.9*,8,0,1,i,x,+
COc1cc2c(cc1OC)C(SC)=NC1(CCCC1)C2,-3.6*,-5,0,-5,i,i,+
C=CCC1(/C=N/O)CCOC(C)(C)C1 (configuration not stated),-0.61,-5,0,-9,i,x,x
C=CCSc1nnc(C)c(/C=C/Nc2ccc(Cl)cc2)n1,-7.7,0,2,-6,u,+,+
COc1cccc(CNCCSc2nnnn2C)c1,-0.25,-8,-1,-9,i,i,x
CC(=O)c1c(C)[nH]c(C(=O)OCC(=O)NCc2cccs2)c1C,x,-4,x,x,x,x,x
Cc1c(C(=O)Nc2ccccc2N2CCN(C)CC2)oc2ccc(F)cc12,x,0,x,x,x,x,x
COc1ccc(-c2cc(C(F)(F)F)c3c(N)c(C(=O)NCCSC)sc3n2)cc1,x,-3,x,x,x,x,x
CC1=NN(c2ccccc2)C(=O)/C1=C\C=C\c1ccccc1,-5.3*,23,0,-8,i,x,+
CN(C)c1nc(C=C(C#N)C#N)c(Cl)n1-c1ccc(F)cc1,-6.6*,24,0,-9,i,i,+
O=C(CN1C(=O)NC2(CCOc3ccccc32)C1=O)N1CCCCC1 (configuration not stated),x,-7,x,x,x,x,x
CCC(=O)c1ccc(OC(=O)C2CCN(C3=NS(=O)(=O)c4ccccc43)CC2)cc1,x,3,x,x,x,x,x
Cc1cc(Cl)n2c(nc3cc(F)c(F)cc32)c1C#N,-4.3*,34,1,-3,i,i,+
CCOC(=O)C(=Cc1cc(=O)c(OC)co1)C(=O)OCC,-4*,-12,1,2,i,i,+
CCc1noc(C)c1C(=O)Nc1nnc(C(CC)CC)s1,x,3,x,x,x,x,x
Cc1nc([N+](=O)[O-])c(Br)n1CC(=O)c1cccc([N+](=O)[O-])c1,-5.5*,6,1,-7,i,i,+
Cc1cccc2c(C(=O)Nc3ccc(Br)cc3)cc(-c3ccccn3)nc12,-0.031,-2,3,-12,i,i,x
CN1C(=O)[C@H]2[C@@H](/C=C/c3ccccc3)N3C(=O)CN(Cc4ccc(-c5ccccc5)cc4)C(=O)[C@@]3(Cc3ccccc3)[C@H]2C1=O,x,-3,x,x,x,x,x
CN(C(=O)COC(=O)C1COc2ccccc2O1)c1c(N)n(Cc2ccccc2)c(=O)[nH]c1=O (configuration not stated),x,-2,x,x,x,x,x
SMILES,Dynein cargo inh,HKDC1 inh,PERK inhibitor,Tb hexokinase,HSV replic up,Autophagy HCS,Dynein confirm
O=S(=O)(c1ccc(N=C2NN=C(c3cc(F)ccc3F)CS2)cc1)N1CCOCC1,-0.33,-308,0,-11,i,i,x
Cc1ccc(/C=C2\CCC3=C2OC(N)=C(C#N)C3c2ccc(C)cc2)cc1 (configuration not stated),-9,9,-1,-8,u,+,i
O=C(Cn1nc(-c2cccc(Cl)c2)ccc1=O)NCC1COCCO1 (configuration not stated),x,-4,x,x,x,x,x
Cc1nc([N+](=O)[O-])c(Br)n1CC(=O)c1ccc(F)cc1,-6.1*,10,0,3,i,i,+
CCOC(=O)c1cn(-c2c(Cl)cccc2Cl)c2cc(Cl)c([N+](=O)[O-])cc2c1=O,-4.4*,-10,-1,-11,i,i,+
CC1CCCN(Cc2c(O)ccc3c(=O)c(-c4nc5ccccc5s4)c(N)oc23)C1 (configuration not stated),0.043,23,-1,-55,i,i,x
S=C(NCc1ccccc1)Nc1ccc(Cl)cc1,-0.1,12,0,-1,i,i,x
COc1cccc(C2CC(C(F)(F)F)n3nc(C(=O)NCc4cccnc4)cc3N2)c1 (configuration not stated),-3.6*,1,0,0,i,i,i
O=C(NN=Cc1ccccc1C(=O)O)c1cccc(S(=O)(=O)Nc2cccc(C(F)(F)F)c2)c1,x,8,x,x,x,x,x
Cc1ccc(S(=O)(=O)CCC(=O)NC2CCCC2)cc1,x,-6,x,x,x,x,x
COCc1cccc(C(=O)NC(c2ccccc2)c2ccccc2)c1,x,-5,x,x,x,x,x
N#Cc1cccc(NC(=O)CSc2ccc3c4c(cccc24)C(=O)c2ccccc2-3)c1,-6,11,0,36,x,+,+
COc1ccccc1N1CCN(C(=O)c2ccc(Br)o2)CC1,x,1,x,x,x,x,x
COc1ccc(C2CC(c3cccs3)=NN2c2ccc(C=O)cc2)cc1 (configuration not stated),-9.6,-1,0,15,i,+,i
COc1ccc(S(=O)(=O)N2CCCCCC2)cc1NC(=O)Cc1n[nH]c(=O)c2ccccc12,x,12,x,x,x,x,x
COc1ccc(OC)c(S(=O)(=O)Nc2ccc(O)c3ccccc23)c1,-4.2*,27,-1,-4,i,i,i
COC(=O)CCC(=O)OC1(C)C(=O)C2=CN(CC(C)C)C(c3ccc(OC)cc3)=CC2=C(Br)C1=O (configuration not stated),-1.3,x,x,-28,i,x,x
COC(=O)C1=C(C)N(Cc2ccc(C)cc2)C(=O)/C1=C\c1cc(OC)c(OC)c(OC)c1,-3.5*,2,-1,-6,i,i,+
O=C1CC(Sc2nnc(-c3ccccc3O)o2)C(=O)N1c1ccccc1 (configuration not stated),-6.5*,-9,1,-3,x,i,i
O=C(CN(c1ccccc1)S(=O)(=O)c1ccc(Cl)cc1)Nc1cccnc1,x,2,x,x,x,x,x
O=C1CCCC(O)=C1C(C#Cc1ccccc1)C1=C(O)CCCC1=O,-5.5*,29,1,5,i,i,+

# From PubChem BioAssay
